According to ChEMBL document CHEMBL2021854, “2-Aminopyrimidine based 4-aminoquinoline anti-plasmodial agents. Synthesis, biological activity, structure-activity relationship and mode of action studies” (Eur J Med Chem, 2012):

Test system: Coxsackievirus B4
Assay: Antiviral activity against Coxsackie virus B4 infected in human HeLa cells assessed as inhibition of virus-induced cytopathogenicity after 4 days
Assay type: functional, organism-based
Conditions: Enterovirus B, 96 h
Outline: (§1)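 Confluent HEL, Vero or HeLa monolayers were inoculated with 100 CCID50 of virus in the presence of varying concentrations of compound. Cytopathicity was scored when it reached completion in untreated, virus-infected control cultures.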
In the case of `CCOC(=O)c1c(C)nc(NCCCNc2ccnc3cc(Cl)ccc23)nc1C`, the EC50 is reported as greater than 100 µM.

Test system: Respiratory syncytial virus
Assay: Antiviral activity against Respiratory syncytial virus infected in human HeLa cells assessed as inhibition of virus-induced cytopathogenicity after 4 days
Assay type: functional, organism-based
Conditions: 96 h
Outline: as §1
Molecule `CCOC(=O)c1c(C)nc(NCCCNc2ccnc3cc(Cl)ccc23)nc1C` has an EC50 greater than 100 µM.

Test system: Influenza A virus
Assay: Antiviral activity against Influenza A virus H1N1 infected in MDCK cells assessed as reduction visual scoring of virus-induced cytopathogenicity after 4 days
Assay type: functional, organism-based
Conditions: 96 h
Outline: (§2)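 MDCK monolayers infected with 100 CCID50 of influenza A (H1N1 or H3N2) or influenza B, with varying compound concentrations. Cytopathicity read when untreated infected controls reached complete CPE.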
For `CCOC(=O)c1c(C)nc(NCCCNc2ccnc3cc(Cl)ccc23)nc1C`, the EC50 was greater than 4 µM.

Test system: Influenza A virus
Assay: Antiviral activity against Influenza A virus H3N2 infected in MDCK cells assessed as reduction visual scoring of virus-induced cytopathogenicity after 4 days
Assay type: functional, organism-based
Conditions: 96 h
Outline: as §2
For `CCOC(=O)c1c(C)nc(NCCCNc2ccnc3cc(Cl)ccc23)nc1C`, the EC50 was greater than 4 µM.

Test system: Influenza B virus
Assay: Antiviral activity against Influenza B virus infected in MDCK cells assessed as reduction visual scoring of virus-induced cytopathogenicity after 4 days
Assay type: functional, organism-based
Conditions: 96 h
Outline: as §2
For `CCOC(=O)c1c(C)nc(NCCCNc2ccnc3cc(Cl)ccc23)nc1C`, the EC50 was greater than 4 µM.

Test system: Influenza A virus
Assay: Antiviral activity against Influenza A virus H1N1 infected in MDCK cells assessed as inhibition of virus-induced cytopathogenicity after 4 days by colorimetric formazan-based MTS assay
Assay type: functional, organism-based
Conditions: 96 h
Molecule `CCOC(=O)c1c(C)nc(NCCCNc2ccnc3cc(Cl)ccc23)nc1C` has an EC50 greater than 4 µM.

Test system: Influenza A virus
Assay: Antiviral activity against Influenza A virus H3N2 infected in MDCK cells assessed as inhibition of virus-induced cytopathogenicity after 4 days by colorimetric formazan-based MTS assay
Assay type: functional, organism-based
Conditions: 96 h
With `CCOC(=O)c1c(C)nc(NCCCNc2ccnc3cc(Cl)ccc23)nc1C` the EC50 was greater than 4 µM.

Test system: Influenza B virus
Assay: Antiviral activity against Influenza B virus infected in MDCK cells assessed as inhibition of virus-induced cytopathogenicity after 4 days by colorimetric formazan-based MTS assay
Assay type: functional, organism-based
Conditions: 96 h
With `CCOC(=O)c1c(C)nc(NCCCNc2ccnc3cc(Cl)ccc23)nc1C` the EC50 was greater than 4 µM.

Test system: Human betaherpesvirus 5
Assay: Antiviral activity against Cytomegalovirus AD-169 infected in HEL cells assessed as inhibition of virus plaque formation after 4 days
Assay type: functional, organism-based
Conditions: Human betaherpesvirus 5, AD169, HEL, 96 h
`CCOC(=O)c1c(C)nc(NCCCNc2ccnc3cc(Cl)ccc23)nc1C` gave an EC50 of 8.94 µM.

Test system: Human betaherpesvirus 5
Assay: Antiviral activity against Human cytomegalovirus Davis infected in HEL cells assessed as inhibition of virus plaque formation after 4 days
Assay type: functional, organism-based
Conditions: Human betaherpesvirus 5, Davis, 96 h
For `CCOC(=O)c1c(C)nc(NCCCNc2ccnc3cc(Cl)ccc23)nc1C`, the EC50 was 8.18 µM.

Test system: HeLa
Assay: Cytotoxicity against human HeLa cells assessed as cell viability by colorimetric formazan-based MTS assay
Conditions: not given
Work on `CCOC(=O)c1c(C)nc(NCCCNc2ccnc3cc(Cl)ccc23)nc1C` yielded a CC50 of 17.5 µM.

Test system: Human alphaherpesvirus 3
Assay: Antiviral activity against […] expressing thymidine kinase infected in HEL cells assessed as reduction of virus plaque formation after 4 days
Assay type: functional, cell-based
Conditions: Human alphaherpesvirus 3, strain Oka vaccine, 96 h
In the case of `CCOC(=O)c1c(C)nc(NCCCNc2ccnc3cc(Cl)ccc23)nc1C`, the EC50 is reported as 9.62 µM.

Test system: Human alphaherpesvirus 3
Assay: Antiviral activity against thymidine kinase-deficient […] infected in HEL cells assessed as reduction of virus plaque formation after 4 days
Assay type: functional, organism-based
Conditions: Human alphaherpesvirus 3, 07-1, HEL, 96 h
Molecule `CCOC(=O)c1c(C)nc(NCCCNc2ccnc3cc(Cl)ccc23)nc1C` has an EC50 greater than 20 µM.

Test system: not listed separately
Assay: Cytotoxicity against cat CRFK cells assessed as cell viability by colorimetric formazan-based MTS assay
Design: species or system Felis catus
Conditions: crfk
`CCOC(=O)c1c(C)nc(NCCCNc2ccnc3cc(Cl)ccc23)nc1C` gave a CC50 greater than 100 µM.

Test system: Feline infectious peritonitis virus
Assay: Antiviral activity against FIPV infected in cat CRFK cells assessed as inhibition of virus-induced cytopathic effect after 4 days by colorimetric formazan-based MTS assay
Assay type: functional, cell-based
Conditions: Alphacoronavirus 1, CRFK, 96 h
With `CCOC(=O)c1c(C)nc(NCCCNc2ccnc3cc(Cl)ccc23)nc1C` the EC50 was greater than 100 µM.

Test system: Felid alphaherpesvirus 1
Assay: Antiviral activity against Feline herpesvirus infected in cat CRFK cells assessed as inhibition of virus-induced cytopathic effect after 4 days by colorimetric formazan-based MTS assay
Assay type: functional, organism-based
Conditions: Felid alphaherpesvirus 1, CRFK, 96 h
Work on `CCOC(=O)c1c(C)nc(NCCCNc2ccnc3cc(Cl)ccc23)nc1C` yielded an EC50 greater than 100 µM.

Test system: Human immunodeficiency virus 1
Assay: Antiviral activity against HIV1 infected in human CEM cells assessed as inhibition of virus-induced cytopathic effect after 4 days
Assay type: functional, organism-based
Conditions: Human immunodeficiency virus 1, CCRF-CEM, 96 h
Outline: (§3)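 CEM T-lymphocytes (~3 × 10^5 cells/ml) were infected with HIV-1 IIIB or HIV-2 ROD at ~100 CCID50, then immediately plated with a range of compound concentrations. Giant cell formation was scored microscopically after 4 days at 37 °C. Cytostatic activity was tested in parallel in uninfected CEM cells.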
`CCOC(=O)c1c(C)nc(NCCCNc2ccnc3cc(Cl)ccc23)nc1C` gave an EC50 greater than 2 µM.

Test system: Human immunodeficiency virus 2
Assay: Antiviral activity against HIV2 infected in human CEM cells assessed as inhibition of virus-induced cytopathic effect after 4 days
Assay type: functional, organism-based
Conditions: Human immunodeficiency virus 2, CCRF-CEM, 96 h
Outline: as §3
In the case of `CCOC(=O)c1c(C)nc(NCCCNc2ccnc3cc(Cl)ccc23)nc1C`, the EC50 is reported as greater than 2 µM.

Test system: not listed separately
Assay: Inhibition of beta-hematin formation assessed as Ferriprotoporphyrin IX biomineralisation at 1 mg/ml after 24 hrs
Assay type: functional
Conditions: not given
Outline: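 Hemin chloride (0.5 mg/ml in DMSO) mixed with 0.5 M sodium acetate buffer pH 4.4 and drug or solvent control, incubated 37 °C for 24 h. Pellet washed with DMSO to remove unreacted hemin, dissolved in 0.1 N NaOH, absorbance read at 405 nm; percent inhibition relative to control. Highest concentration tested 1 mg/ml.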
In the case of `CCOC(=O)c1c(C)nc(NCCCNc2ccnc3cc(Cl)ccc23)nc1C`, the inhibition is reported as 66%.
